Results taken from ChEMBL document CHEMBL1145931, “Synthesis of a prodrug designed to release multiple inhibitors of the epidermal growth factor receptor tyrosine kinase and an alkylating agent: a novel tumor targeting concept” (J Med Chem, 2003).

What was measured:
[1] = test system: NIH3T3; experiment: Inhibition of serum stimulated NIH3T3 cell proliferation; type: functional, cell-based; conditions: Mus musculus
Outline: (§1)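 Cells were kept in DMEM with 10% FBS, grown to 70% confluence, PBS-washed and serum-starved for 24 h. They were then exposed to drug plus serum for 72 h, with DMSO at most 0.2%. Growth was measured by SRB staining after TCA fixation, OD 492 nm. IC50s are means from three experiments.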

[2] = Inhibition of serum stimulated HER-14 (EGF-receptor expressing) cell proliferation; type: functional; outline: as §1
[3] = Inhibition of serum stimulated NIH3T3/neu (ErbB2/neu expressing) cell proliferation; type: functional; outline: as §1
[4] = Half-life period in phosphate buffered saline (PBS); type: ADME
[5] = Half-life period in RPMI; type: ADME; conditions: RPMI medium
Outline: (§2)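 Compound dissolved in a minimal amount of DMSO and diluted into RPMI-1640 with 10% FBS. Absorbance was monitored spectrophotometrically in a UV cell held at 37 °C. Half-life came from a one-phase exponential decay curve fit. Each value is from a single experiment.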

[6] = target: Epidermal growth factor receptor (Homo sapiens) (UniProt P00533); experiment: Inhibition of epidermal growth factor receptor tyrosine kinase (EGFR TK)
[7] = Half-life period in RPMI; Not active; type: ADME; outline: as §2
[8] = Half-life period in phosphate buffered saline (PBS); Not active; type: ADME; conditions: buffer

Chain of Epidermal growth factor receptor (Homo sapiens) (P00533 whole entry, looked up): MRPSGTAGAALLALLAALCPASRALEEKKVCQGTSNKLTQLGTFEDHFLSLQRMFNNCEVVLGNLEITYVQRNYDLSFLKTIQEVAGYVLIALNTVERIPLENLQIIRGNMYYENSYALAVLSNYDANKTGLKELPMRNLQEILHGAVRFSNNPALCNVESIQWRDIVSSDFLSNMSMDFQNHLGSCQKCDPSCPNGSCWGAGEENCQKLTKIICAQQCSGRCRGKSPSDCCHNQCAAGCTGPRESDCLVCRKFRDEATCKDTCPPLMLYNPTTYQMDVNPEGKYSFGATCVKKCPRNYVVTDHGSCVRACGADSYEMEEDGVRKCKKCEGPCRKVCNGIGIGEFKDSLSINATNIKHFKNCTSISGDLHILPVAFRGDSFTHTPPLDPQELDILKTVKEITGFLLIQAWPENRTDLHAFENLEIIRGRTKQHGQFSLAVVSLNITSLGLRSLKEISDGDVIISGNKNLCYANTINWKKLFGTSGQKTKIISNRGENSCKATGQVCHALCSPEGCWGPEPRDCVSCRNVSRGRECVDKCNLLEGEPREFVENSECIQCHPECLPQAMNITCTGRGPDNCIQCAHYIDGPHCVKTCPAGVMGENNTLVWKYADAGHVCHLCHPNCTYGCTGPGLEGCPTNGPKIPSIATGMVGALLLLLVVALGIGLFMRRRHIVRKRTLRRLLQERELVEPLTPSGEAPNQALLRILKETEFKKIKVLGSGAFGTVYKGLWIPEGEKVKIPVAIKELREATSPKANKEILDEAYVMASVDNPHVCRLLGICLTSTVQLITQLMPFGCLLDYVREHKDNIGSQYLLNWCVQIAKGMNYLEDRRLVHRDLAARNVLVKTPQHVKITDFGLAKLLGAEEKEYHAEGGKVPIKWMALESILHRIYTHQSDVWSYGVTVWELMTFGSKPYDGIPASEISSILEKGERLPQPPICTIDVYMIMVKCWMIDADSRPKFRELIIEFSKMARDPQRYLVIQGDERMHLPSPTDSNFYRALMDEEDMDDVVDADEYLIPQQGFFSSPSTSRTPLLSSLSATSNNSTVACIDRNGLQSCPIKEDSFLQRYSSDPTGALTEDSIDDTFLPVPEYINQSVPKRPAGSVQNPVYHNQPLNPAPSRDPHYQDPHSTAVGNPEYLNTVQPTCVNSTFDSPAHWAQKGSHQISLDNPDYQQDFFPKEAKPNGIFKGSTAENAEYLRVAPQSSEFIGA

Row | SMILES | half-life [4] [h] | half-life [5] [h] | IC50 [6] [µM] | IC50 [1] [µM] | IC50 [2] [µM] | IC50 [3] [µM] | NA [7] | NA [8]
1 | COc1cc2ncnc(Nc3cccc(Cl)c3)c2cc1OC.Cn1nnc2c(C(O)O)ncn2c1=O | – | – | – | 39.4 | 6.2 | 1.1 | – | –
2 | COc1cc2ncnc(Nc3cccc(Cl)c3)c2cc1OC [TYRPHOSTIN AG-1478] | – | – | – | 28.6 | 9.8 | 4 | – | –
3 | Nc1ccc2ncnc(Nc3cccc(Br)c3)c2c1 | – | – | – | 14.5 | 10.4 | 0.42 | Not Active | Not Active
4 | C/N=N/Nc1ccc2ncnc(Nc3cccc(Br)c3)c2c1 | 1.13 | 0.633 | – | 150 | 8.8 | 0.09 | – | –

Continued, in another order:

Row | half-life [4] [h] | half-life [5] [h] | IC50 [6] [µM] | SMILES | IC50 [1] [µM] | IC50 [2] [µM] | IC50 [3] [µM] | NA [7] | NA [8]
5 | 1.15 | 0.583 | – | C/N=N/Nc1ccc2ncnc(Nc3cccc(C)c3)c2c1 | 125 | 28.9 | 16.5 | – | –
6 | 1.4 | 0.7 | 0.13 | CC(=O)OCN(C)/N=N/c1ccc2ncnc(Nc3cccc(Br)c3)c2c1 | 15.4 | 3.4 | 0.21 | – | –
7 | > 3.33 | > 3.33 | 0.578 | CC(=O)N(C)/N=N/c1ccc2ncnc(Nc3cccc(C)c3)c2c1 | 200 | 149 | 60.6 | – | –
8 | 1.17 | 0.667 | – | CN(CO)/N=N/c1ccc2ncnc(Nc3cccc(Br)c3)c2c1 | 12.8 | 2.1 | 0.09 | – | –
